From ChEMBL document CHEMBL1152663, “Antimalarial and antitrypanosomal activity of a series of amide and sulfonamide derivatives of a 2,5-diaminobenzophenone” (Bioorg Med Chem, 2009)
pEC50, pIC50: −log10 of the molar value. The source made the active and inactive calls. No cut-off for these calls is given here.

What was measured:
[1] = target: T1, Multidrug resistance protein Pgh1 (Plasmodium falciparum) (UniProt Q9NG76); test: Inhibition of Plasmodium PGH1-mediated fluorochrome accumulation into parasite digestive vacuole at […] concentration
T1 sequence (whole entry): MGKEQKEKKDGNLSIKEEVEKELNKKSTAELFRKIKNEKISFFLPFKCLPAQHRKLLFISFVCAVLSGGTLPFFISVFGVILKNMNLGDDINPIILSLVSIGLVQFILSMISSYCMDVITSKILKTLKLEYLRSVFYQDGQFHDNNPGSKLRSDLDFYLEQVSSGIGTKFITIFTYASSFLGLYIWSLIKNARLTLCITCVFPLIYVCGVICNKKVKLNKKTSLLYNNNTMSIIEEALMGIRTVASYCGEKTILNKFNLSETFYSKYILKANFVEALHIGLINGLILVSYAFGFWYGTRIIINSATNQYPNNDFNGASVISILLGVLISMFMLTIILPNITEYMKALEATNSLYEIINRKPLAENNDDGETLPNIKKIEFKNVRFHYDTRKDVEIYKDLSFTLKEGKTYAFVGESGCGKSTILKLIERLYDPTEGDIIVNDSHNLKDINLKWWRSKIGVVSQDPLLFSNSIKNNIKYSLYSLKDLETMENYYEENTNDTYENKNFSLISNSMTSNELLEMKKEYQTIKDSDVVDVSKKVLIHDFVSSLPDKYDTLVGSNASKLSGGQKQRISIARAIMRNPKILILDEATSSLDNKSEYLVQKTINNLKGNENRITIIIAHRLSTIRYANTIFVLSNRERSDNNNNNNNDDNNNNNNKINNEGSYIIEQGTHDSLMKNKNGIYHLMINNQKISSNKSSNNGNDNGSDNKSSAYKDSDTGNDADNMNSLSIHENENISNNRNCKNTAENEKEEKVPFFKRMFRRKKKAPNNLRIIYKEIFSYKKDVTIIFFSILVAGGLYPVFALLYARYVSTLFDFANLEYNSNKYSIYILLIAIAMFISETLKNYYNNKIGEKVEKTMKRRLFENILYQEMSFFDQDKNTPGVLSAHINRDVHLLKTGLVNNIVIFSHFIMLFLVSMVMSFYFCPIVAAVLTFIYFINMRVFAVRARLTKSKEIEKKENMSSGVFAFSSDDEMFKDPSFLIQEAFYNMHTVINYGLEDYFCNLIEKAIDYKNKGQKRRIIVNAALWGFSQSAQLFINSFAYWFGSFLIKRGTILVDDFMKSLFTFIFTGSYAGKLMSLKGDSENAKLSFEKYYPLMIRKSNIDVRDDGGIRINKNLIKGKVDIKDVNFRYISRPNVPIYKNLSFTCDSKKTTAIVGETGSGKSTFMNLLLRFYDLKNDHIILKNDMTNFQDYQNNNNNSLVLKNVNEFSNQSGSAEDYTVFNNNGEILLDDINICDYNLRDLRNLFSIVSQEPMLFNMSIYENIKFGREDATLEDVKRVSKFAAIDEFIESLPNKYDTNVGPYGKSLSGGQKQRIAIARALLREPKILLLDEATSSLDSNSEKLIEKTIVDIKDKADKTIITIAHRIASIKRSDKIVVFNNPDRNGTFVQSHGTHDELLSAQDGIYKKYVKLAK

[2] = tested on: Trypanosoma brucei brucei; test: Antitrypanosomal activity against Trypanosoma brucei brucei TC221 after 48 hrs by alamar blue assay; type: functional, organism-based; details: TC221, 48 h
Summary of the method: (§1)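 T. b. brucei TC 221 trypomastigotes grown in Baltz medium; 10⁴ parasites/mL exposed to graded compound concentrations (DMSO or 0.1 M NaOH solutions) at 37 °C, 5% CO₂. Alamar Blue absorbance at 550 nm (reference 630 nm) read at 48 h and 72 h. Parasite-only and compound-only controls; ED₅₀ by linear interpolation of three measurements.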

[3] = Selectivity index, ratio of CC50 for human HeLa cells to IC50 for Plasmodium falciparum Dd2 […] cells; type: functional
Summary of the method: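 Selectivity index computed as HeLa CC₅₀ (72 h methylene blue assay) divided by P. falciparum Dd2 IC₅₀ (72 h [³H]-hypoxanthine assay).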

Plasmodium falciparum = test: Antimalarial activity against Plasmodium falciparum Dd2 […] cells after 72 hrs by [3H]hypoxanthine incorporation assay; type: functional, organism-based
Summary of the method: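 Synchronized (sorbitol) blood-stage P. falciparum Dd2 cultures exposed to a range of compound concentrations for 72 h; growth read by [³H]-hypoxanthine incorporation, percent inhibition used to derive IC₅₀. At least three independent repeats, mean ± SEM.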

[4] = tested on: Trypanosoma brucei brucei; test: Antitrypanosomal activity against Trypanosoma brucei brucei TC221 after 72 hrs by alamar blue assay; type: functional, organism-based; details: TC221, 72 h; summary of the method: as §1
[5] = Cytotoxicity against human HeLa cells after 72 hrs by methylene blue staining; type: cell-based
Summary of the method: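 HeLa cells in RPMI 1640 with 10% heat-inactivated FBS and gentamicin; ~10,000 cells/well preincubated 48 h, then exposed to compound (DMSO stock 10 mg/mL diluted 1:200) for 72 h at 37 °C, 5% CO₂. Glutaraldehyde fixation, 0.05% methylene blue staining, elution with 0.33 M HCl, OD 660 nm.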

[6] = target: ATP-dependent translocase ABCB1 (Homo sapiens, UniProt P08183); test: Inhibition of ABCB1 overexpressed in human CCRF-CEM/VCR1000 cell assessed as inhibition of daunomycin efflux after 30 mins by FACS analysis

Row | SMILES | inhibition [1] | pIC50 [2] | Ratio CC50/IC50 [3] | pIC50 (Plasmodium falciparum) | pIC50 [4] | CC50 at 72 h [5] | pEC50 [6]
1 | CN1CCN(CC(=O)Nc2ccc(NC(=O)c3ccccc3)cc2C(=O)c2ccccc2)CC1 | inactive | 4.31 | >7 | < 4.80 | 4.08 | > 109 µM | 
2 | CN1CCN(CC(=O)Nc2ccc(NC(=O)c3ccc4ccccc4c3)cc2C(=O)c2ccccc2)CC1 | inactive | 6.09 | 5 | 5.70 | 5.70 | 9 µM | 6.32
3 | CN1CCN(CC(=O)Nc2ccc(NC(=O)CCc3ccccc3)cc2C(=O)c2ccccc2)CC1 | inactive | 4.86 | 12 | 5.17 | 4.66 | 80 µM | 5.65
4 | CC1CCN(C(=O)Nc2ccc(NC(=O)C(c3ccccc3)N3CCN(C)CC3)c(C(=O)c3ccccc3)c2)CC1 (centres undefined) | inactive |  |  | < 4.80 |  |  | 5.30
5 | CC(C)N(C(=O)Nc1ccc(NC(=O)C(c2ccccc2)N2CCN(C)CC2)c(C(=O)c2ccccc2)c1)C(C)C (centres undefined) | inactive |  | 36 | 6.96 |  | 4 µM | 6.34
6 | CCC(=O)Nc1ccc(NC(=O)CN2CCN(C)CC2)c(C(=O)c2ccccc2)c1 | inactive | 4.27 | >8 | < 4.80 | 4.15 | > 122 µM | 
7 | CC(=O)Nc1ccc(NC(=O)CN2CCN(C)CC2)c(C(=O)c2ccccc2)c1 | inactive | 4.64 | 6 | 5.02 | 4.64 | 53 µM | 
8 | CN1CCN(C(C(=O)Nc2ccc(NC(=O)c3cccnc3)cc2C(=O)c2ccccc2)c2ccccc2)CC1 (centres undefined) | inactive | 5.30 | 16 | 5.65 | 5.15 | 37 µM | 5.29
9 | CN1CCN(C(C(=O)Nc2ccc(NC(=O)c3ccccc3)cc2C(=O)c2ccccc2)c2ccccc2)CC1 (racemic) | inactive | 5.48 | 10 | 5.79 | 5.48 | 16 µM | 6.62
10 | CN1CCN(C(C(=O)Nc2ccc(NS(C)(=O)=O)cc2C(=O)c2ccccc2)c2ccccc2)CC1 (racemic) | inactive | 5.25 | 9 | 4.97 | 5.23 | 99 µM | 4.81
11 | CCC(=O)Nc1ccc(NC(=O)C(c2ccccc2)N2CCN(C)CC2)c(C(=O)c2ccccc2)c1 (racemic) | inactive | 4.78 | 12 | 5.14 | 4.61 | 84 µM | 5.48
12 | CN1CCN(C(C(=O)Nc2ccc(NC(=O)c3ccc4ccccc4c3)cc2C(=O)c2ccccc2)c2ccccc2)CC1 (racemic) | inactive | 5.70 | 17 | 6.62 | 5.58 | 4 µM | 7.40
13 | CN1CCN(C(C(=O)Nc2ccc(NC(=O)CCc3ccccc3)cc2C(=O)c2ccccc2)c2ccccc2)CC1 (racemic) | inactive | 5.49 | 4 | 5.74 | 5.52 | 8 µM | 7.22
14 | CN1CCN(C(C(=O)Nc2ccc(NC(=O)Cc3ccccc3)cc2C(=O)c2ccccc2)c2ccccc2)CC1 (racemic) | inactive | 5.44 | 8 | 5.70 | 5.49 | 16 µM | 6.44
15 | CN1CCN(C(C(=O)Nc2ccc(NC(=O)c3cccc4ccccc34)cc2C(=O)c2ccccc2)c2ccccc2)CC1 (racemic) | inactive | 5.71 | 4 | 6.03 | 5.57 | 4 µM | 6.64
16 | CN1CCN(C(C(=O)Nc2ccc(NS(=O)(=O)c3ccccc3)cc2C(=O)c2ccccc2)c2ccccc2)CC1 (racemic) | inactive | 5.27 | 29 | 6.04 | 5.53 | 26 µM | 6.05
17 | CN1CCN(C(C(=O)Nc2ccc(N(S(=O)(=O)c3ccccc3)S(=O)(=O)c3ccccc3)cc2C(=O)c2ccccc2)c2ccccc2)CC1 (racemic) | inactive | 5.52 | 10 | 5.91 | 5.51 | 12 µM | 7.40
18 | CC(=O)Nc1ccc(NC(=O)C(c2ccccc2)N2CCN(C)CC2)c(C(=O)c2ccccc2)c1 (racemic) | inactive | 5.04 | 11 | 5.01 | 5.18 | 105 µM | 5.20
19 | CN1CCN(C(C(=O)Nc2ccc(NC(=O)C(C)(C)C)cc2C(=O)c2ccccc2)c2ccccc2)CC1 (racemic) | inactive | 4.94 | 15 | 5.52 | 5.33 | 45 µM | 6.41
